Assay outcomes from PubChem BioAssay.
Most compounds without a hit are left out; they make up all but 3.5% or so of the library.
RGS4 inh = human RGS4 inhibition; HEK293 M3R/RGS4 inducible, Fluo-4 calcium flux; active compounds read high; triggered by carbachol at its EC20; B-score at 10 µM; actives 0.45% (n = 310,000); P49798;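 active means B-score, a plate-corrected calcium signal, over three deviations above library mean, with baseline fluorescence within five deviations of library mean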;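 further: RGS4 expression induced by doxycycline in cells with stable M3 receptor; B-score is computed from the integrated fluorescence ratio over baseline after carbachol; higher B-score means a larger calcium signal and so more RGS4 inhibition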
Target sequence (P49798 whole entry, looked up): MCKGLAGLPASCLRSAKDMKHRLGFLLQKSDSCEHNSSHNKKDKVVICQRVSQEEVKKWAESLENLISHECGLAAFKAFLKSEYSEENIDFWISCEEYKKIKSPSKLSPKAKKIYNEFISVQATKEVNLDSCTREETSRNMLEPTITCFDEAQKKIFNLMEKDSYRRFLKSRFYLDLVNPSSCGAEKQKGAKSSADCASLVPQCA
RGS4 act = RGS4 potentiation or activation. AID 463111. HEK293 M3R/inducible RGS4, carbachol calcium flux Fluo4; active compounds read low. B-score at 10 µM. actives 0.92% (n = 310,000);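 active means B-score of the integrated calcium signal more than 4 SD below the library mean, with starting fluorescence not abnormally high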;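 further: negative B-score means reduced calcium response which marks RGS4 activation or potentiation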
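Assay system: Inducible-RGS4 HEK293 cells carrying M3 receptor | Schedule: Compound preincubation 20 min at room temperature before agonist | Signal: Kinetic calcium fluorescence imaging with Fluo4-AM dye, 2 µM | Read-out basis: B score from integrated fluorescence ratio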
MrgX1 PAM = human MrgX1 positive allosteric modulation, primary screen; B-score at 10 µM; MrgX1-HEK293, Fluo-4 calcium flux, FDSS; active compounds read high; actives 0.63% (n = 310,000); AID 588675;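 active means plate-corrected calcium response at least 3 library SD above typical, normal starting fluorescence, not activating the receptor alone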;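 further: compound read alongside a low EC10 to EC30 dose of BAM8-22 agonist; peak minus trough fluorescence over baseline measured at the second addition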
Target sequence (Q96LB2 whole entry, looked up): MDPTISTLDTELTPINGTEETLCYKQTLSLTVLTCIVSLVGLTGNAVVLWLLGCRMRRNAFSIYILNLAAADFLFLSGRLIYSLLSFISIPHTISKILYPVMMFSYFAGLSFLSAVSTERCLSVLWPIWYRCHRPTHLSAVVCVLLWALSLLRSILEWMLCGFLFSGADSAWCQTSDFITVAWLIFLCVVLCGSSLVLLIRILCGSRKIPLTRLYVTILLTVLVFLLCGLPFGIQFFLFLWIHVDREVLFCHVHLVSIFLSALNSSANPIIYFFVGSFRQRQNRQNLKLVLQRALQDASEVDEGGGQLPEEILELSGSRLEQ
MrgX1 antag = blocks BAM8-22 activation of human MrgX1 receptor. Q96LB2. B-score at 10 µM. MRGX1-HEK293 calcium flux, Fluo-4, BAM8-22 antagonism; active compounds read low. actives 1.3% (n = 310,000);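 active means calcium-response B-score plate-corrected more than 3 library SD below zero, starting fluorescence within 5 deviations, no agonist response on first addition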;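 further: peak minus trough fluorescence over baseline after final BAM8-22 challenge near maximal dose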
MrgX1 agonist = human MrgX1 receptor agonism, primary screen. AID 588627. B-score at 10 µM. Q96LB2. actives 0.44% (n = 310,000). MrgX1-HEK293 cells, Fluo-4 calcium fluorescence, agonist mode; active compounds read high;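 active means calcium response B-score plate-corrected fluorescence ratio at least 3 library SD, with starting fluorescence B-score inside 5 SD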
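Assay system: MrgX1-expressing HEK293 cells / Amount: fifteen thousand cells per well / Doses: test compound in the initial addition of three / Timing: cells plated overnight, dye loaded 0.5 h 37 °C, 0.5 h room temperature / Technique: kinetic calcium dye fluorescence, Fluo-4 NW / Control set: positive and negative controls per plate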
MrgX1 antag conf = confirmation of human MrgX1 receptor antagonists; remaining BAM8-22 calcium response % of control (active compounds read low), % at 10 µM; MrgX1-HEK293, BAM8-22 calcium flux, Fluo-4; active compounds read low; AID 602420; shares compounds with MrgX1 antag; actives 19% (n = 2,300);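 active means remaining agonist calcium response no higher than 100% minus 3 SD of agonist-only control wells, with starting fluorescence near control levels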;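 further: agonist BAM8-22 given at a near maximal EC90 to ECmax level; peak minus minimum fluorescence divided by baseline after agonist addition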
HEK293 Ca flux = activity in parental HEK293 cells lacking MrgX1; shares compounds with MrgX1 antag; Fluo-4 calcium fluorescence, FDSS; fluorescence ratio F(max-min)/F0 at 10 µM; actives 2% (n = 4,000);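 active means duplicate-averaged calcium fluorescence ratio at least three times the standard deviation of buffer wells, a nonspecific response in parental cells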
HEK293 Ca counter = counter-screen for MrgX1 allosteric activators: effect in parental HEK293 cells; shares compounds with MrgX1 antag; actives 0.4% (n = 4,000); parental HEK293 calcium flux, Fluo-4 fluorescence ratio; active compounds read high; AID 624114; fluorescence ratio F(max-min)/F0 at 10 µM;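 active means calcium fluorescence ratio, averaged over duplicates, at least 3 SD of the buffer-well ratio, meaning a nonspecific response in receptor-free cells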;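 further: untransfected parental HEK293 lacking MrgX1 used as counterscreen for MrgX1 allosteric activators; fluorescence change taken during the second addition on a kinetic imager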
HEK293 Ca cntr2 = activity in parental HEK293 cells lacking MrgX1 receptor; Fluo-4 calcium fluorescence (FDSS); active compounds read high; fluorescence ratio F(max-min)/F0 at 10 µM; actives 8.7% (n = 4,000); AID 624115; shares compounds with MrgX1 antag;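 active means calcium fluorescence ratio at least three times the spread of buffer wells, meaning a non-specific response in parental cells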
The depositor's hits bear a star; i = inactive; nt = no result shown.

SMILES	RGS4 inh	RGS4 act	MrgX1 PAM	MrgX1 antag	MrgX1 agonist	MrgX1 antag conf	HEK293 Ca flux	HEK293 Ca counter	HEK293 Ca cntr2
CCCCCc1ccc(OCCCC[n+]2ccc(C)cc2)c(CCCCC)c1	i	i	i	i	i	nt	nt	nt	nt
Cc1ccc2c(c1)sc(-c1ccc(N(C)C)cc1)[n+]2C	i	i	i	-11.3*	i	i	0.658*	i	i
CCc1nc2ccccc2n1CCC(C)C	i	i	i	-6.32*	i	i	i	i	i
Cc1cc(CNC(=O)c2cc(COc3ccc(F)c(F)c3)on2)nn1C	i	i	i	i	i	nt	nt	nt	nt
CC(=O)N(c1ccccc1)C1CCCC1	i	i	i	i	i	nt	nt	nt	nt
O=C(C1CCN(S(=O)(=O)c2cccs2)CC1)N(c1ccccn1)C1CCCCC1	i	i	i	i	i	nt	nt	nt	nt
CCC(C)c1ccc(OCC(=O)O)cc1 (stereo not drawn)	i	i	i	-6.89*	i	i	i	i	i
O=C(CN1C(=O)C(=O)c2ccccc21)c1ccccc1	i	i	i	i	i	nt	nt	nt	nt
COc1ccccc1N1CCN(CC(O)c2ccc3cc[nH]c3c2)CC1 (stereo not drawn)	i	i	i	-9.84*	i	i	i	i	i
CCc1ccc2nc(SCC(=O)Nc3nnc(C)s3)c(C)cc2c1	i	i	i	-6.22*	i	83.5%*	i	i	i
COCCCN1C(=O)c2[nH]nc(-c3ccccc3O)c2C1c1ccc(Cl)cc1 (stereo not drawn)	i	i	i	-4.81*	i	i	i	i	i
CCOc1ccc(C(=O)N2CCC3(CC2)NCCc2[nH]cnc23)cc1	i	i	i	i	i	nt	nt	nt	nt
N#CC1=C(N)N2C(=C(C#N)C1c1ccccc1)Sc1ccccc12 (stereo not drawn)	i	i	i	i	i	nt	nt	nt	nt
O=C(O)CCC(=O)Nc1ccc(/C=C/C(=O)C2CC2)cc1	i	i	i	i	i	nt	nt	nt	nt
Fc1ccc(-c2cc(C(F)(F)F)nc(-n3cncn3)n2)cc1	i	i	i	i	i	nt	nt	nt	nt
O=C(Nc1ccc2nn(-c3ccccc3)nc2c1)c1cccnc1	i	i	i	-5.72*	i	84.3%*	i	i	i
Cc1n[nH]c(=O)c2c(NC(=O)CSc3nnc(-c4ccncc4)n3C)oc(C)c12	i	i	i	-7.07*	i	i	i	i	i
O=C(c1ccccc1-c1ccccc1)N1CCCC1	i	i	i	i	i	nt	nt	nt	nt
CCOc1c2ccoc2nc2c(OC)c(OC)ccc12	i	i	i	-5.68*	i	i	i	i	i
O=C(COc1ccc(Cl)cc1)NCCCNC(=O)c1ccccn1	i	i	i	i	i	nt	nt	nt	nt
COc1ccc(S(=O)(=O)N2CCOC2CNC(=O)C(=O)NCCCN2CCOCC2)cc1C (stereo not drawn)	i	i	i	i	i	nt	nt	nt	nt
CCCN1C=CC(=C/C=C(\C#N)C(=O)OCC)C=C1	i	i	i	i	i	nt	nt	nt	nt
Cc1nn(C)c(C)c1CNC(=O)c1nn2c(c1Cl)NC(c1cccs1)CC2C(F)(F)F (stereo not drawn)	i	i	i	-8.71*	i	i	i	i	i
O=C(Nc1ccccc1N1CCOCC1)c1ccccc1NS(=O)(=O)c1ccc(F)c(F)c1	i	i	i	i	i	nt	nt	nt	nt
CCN(c1cccc(C)c1)S(=O)(=O)c1cc2c3c(c1)CCN3C(=O)CC2	i	i	i	-11.5*	i	76.6%*	i	i	i
SMILES	RGS4 inh	RGS4 act	MrgX1 PAM	MrgX1 antag	MrgX1 agonist	MrgX1 antag conf	HEK293 Ca flux	HEK293 Ca counter	HEK293 Ca cntr2
COCCn1nnnc1CN1CCN(C(=O)c2ccco2)CC1	i	i	i	-6.28*	i	i	i	i	i
COC(=O)c1cccc(NC(=O)c2ccc3c(c2)C(=O)N(C(C)(C)C)C3=O)c1	i	i	i	-4.67*	i	i	i	i	i
Cn1c(=O)c2c(ncn2CC(COCc2ccccc2)OCc2ccccc2)n(C)c1=O (stereo not drawn)	i	i	i	i	i	nt	nt	nt	nt
CC(C(=O)O)N(C(=O)c1ccccc1)c1ccc(F)cc1 (stereo not drawn)	i	i	i	-5.48*	i	81.2%*	i	i	i
COc1ccc(-c2nc(N3CCCC3)[nH]c(=O)c2C#N)cc1	i	i	i	i	i	nt	nt	nt	nt
CCCN1CCN(CCCNC(=O)c2cc3c(=O)oc4ccc(C)cc4c3s2)CC1	i	i	i	i	i	nt	nt	nt	nt
Cc1ccc(CNC(=O)CCSCc2ccccc2C)cc1	i	i	i	i	i	nt	nt	nt	nt
O=[N+]([O-])c1cccc(/C=N/NC2CCS(=O)(=O)C2)c1 (stereo not drawn)	i	i	i	i	i	nt	nt	nt	nt
COc1ccccc1NC(=O)c1oc2ccccc2c1NC(=O)c1ccco1	i	i	i	-5.17*	i	77.1%*	i	i	i
COCCN(C(=O)COC(=O)CSc1ccc2ccccc2c1)c1c(N)n(Cc2ccccc2)c(=O)[nH]c1=O	i	i	i	i	i	nt	nt	nt	nt
Cc1cccc(N(O)C(=O)Nc2cccc(Cl)c2)c1	i	i	i	i	i	nt	nt	nt	nt
O=C(Cc1c(F)cccc1Cl)Nc1ccon1	i	i	i	-6.49*	i	i	i	i	i
Cc1cc(-c2ccccc2N)n[nH]1	i	i	i	-6.44*	i	i	i	i	i
CCOC(=O)c1cc2c3ccccc3n(CC)c2nc1N	i	i	i	-5.78*	i	i	i	i	i
O=C(NCc1ccc2c(c1)OCO2)c1ccc(NS(=O)(=O)c2ccc3c(c2)OCCO3)cc1	i	i	i	-6.9*	i	i	i	i	i
O=C(NC1CCCCCCC1)c1ccc(Br)o1	i	i	i	-4.68*	i	i	i	i	i
